Source: ChEMBL document CHEMBL1134283, “Rational design, discovery, and synthesis of a novel series of potent growth hormone secretagogues” (J Med Chem, 2001)
Where a SMILES comes first, the peptide text is derived from it. [ ]: non-standard residue; d: D form. d2Nal = N[C@H](Cc1ccc2ccccc2c1)C(=O)O; d(hPhe) = N[C@H](CCc1ccccc1)C(=O)O; Aib = CC(C)(N)C(=O)O

Species: Rattus norvegicus
Assay: Effective concentration for ability to release growth hormone from rat pituitary cells
Format: functional, cell-based
Conditions: Pituitary gland cell
Summary of the method: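 Rat anterior pituitaries were digested with 0.2% collagenase, 0.2% hyaluronidase and 200 U/mL DNase I. Cells were plated at 1.0 × 10⁵ cells/mL in DMEM with 7.5% horse serum and 5.0% fetal calf serum and cultured 3 days. After washes in medium with 20 mM HEPES pH 7.4, cells were exposed to compound for 15 min at 37 °C. Released GH was measured by RIA. EC50 was referenced to the maximal GH level from 10^-8 M KP-102.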

SMILES | EC50 [nM]
NCCNC(=O)[C@@H](Cc1ccc2ccccc2c1)NC(=O)CN1C(=O)CCS(=O)(=O)c2ccccc21 | 100
NCC(O)CNC(=O)[C@@H](Cc1ccc2ccccc2c1)NC(=O)CCCN1C(=O)CCSc2ccccc21 (some centres undefined) | 1
NCCNC(=O)[C@@H](Cc1ccc2ccccc2c1)NC(=O)CCN1C(=O)CCS(=O)(=O)c2ccccc21 | 10
O=C(N[C@H](Cc1ccc2ccccc2c1)C(=O)N[C@@H](CO)Cc1ccc2ccccc2c1)C1CCNCC1 | 1.8
NCCNC(=O)[C@H](Cc1ccccc1)NC(=O)CN1C(=O)CCSc2ccccc21 | 1000
NC(=O)CN(CCc1ccccc1)C(=O)[C@@H](Cc1ccc2ccccc2c1)NC(=O)[C@@H](Cc1ccc2ccccc2c1)NC(=O)C1CCNCC1 | 0.1
NCCNC(=O)[C@@H](Cc1ccccc1)NC(=O)CN1C(=O)CCS(=O)(=O)c2ccccc21 | 1000
C[C@H](NC(=O)[C@@H](Cc1c[nH]c2ccccc12)NC(=O)[C@@H](N)Cc1c[nH]cn1)C(=O)N[C@@H](Cc1c[nH]c2ccccc12)C(=O)N[C@H](Cc1ccccc1)C(=O)N[C@H](CCCCN)C(N)=O | 100
C[C@H](NC(=O)[C@@H](Cc1ccc2ccccc2c1)NC(=O)[C@@H](C)N)C(=O)N[C@@H](Cc1c[nH]c2ccccc12)C(=O)N[C@H](Cc1ccccc1)C(=O)O | 10
CC(C)[C@H](NC(=O)[C@@H](Cc1c[nH]c2ccccc12)NC(=O)[C@@H](N)Cc1c[nH]cn1)C(=O)N[C@@H](Cc1c[nH]c2ccccc12)C(=O)N[C@H](Cc1ccccc1)C(=O)N[C@@H](CCCCN)C(N)=O (H-H[dW]VW[dF]K-NH2) | > 1000
CCOC(=O)[C@@H](CCc1ccccc1)NC(=O)[C@@H](Cc1c[nH]c2ccccc12)NC(=O)C(C)(C)N (H-[Aib]-[dW]-[d(hPhe)]-OEt) | 3
C[C@H](NC(=O)[C@@H](Cc1ccc2ccccc2c1)NC(=O)[C@@H](C)N)C(=O)N[C@@H](Cc1c[nH]c2ccccc12)C(=O)N[C@H](Cc1ccccc1)C(=O)N[C@@H](CCCCN)C(=O)O (H-[dA][d2Nal]AW[dF]K-OH) | 1
C[C@H](NC(=O)[C@@H](Cc1ccccc1)NC(=O)[C@@H](C)N)C(=O)N[C@@H](Cc1ccccc1)C(=O)N[C@H](Cc1ccccc1)C(=O)N[C@@H](CCCCN)C(N)=O (H-[dA][dF]AF[dF]K-NH2) | 10
C[C@H](NC(=O)[C@@H](Cc1ccc2ccccc2c1)NC(=O)[C@@H](C)N)C(=O)N[C@@H](Cc1c[nH]c2ccccc12)C(=O)N[C@H](Cc1ccccc1)C(=O)N[C@@H](CCCCN)C(N)=O [PRALMORELIN] (H-[dA][d2Nal]AW[dF]K-NH2) | 0.2
